These results are taken from ChEMBL document CHEMBL3865817, “Synthesis and biological evaluation of C(5)-substituted derivatives of leukotriene biosynthesis inhibitor BRP-7” (Eur J Med Chem, 2016).

The source made the active and inactive calls. No cut-off for these calls is given here.

For assay [1], the target named is T1, Arachidonate 5-lipoxygenase-activating protein (Homo sapiens) (UniProt P20292).
T1 sequence (whole entry): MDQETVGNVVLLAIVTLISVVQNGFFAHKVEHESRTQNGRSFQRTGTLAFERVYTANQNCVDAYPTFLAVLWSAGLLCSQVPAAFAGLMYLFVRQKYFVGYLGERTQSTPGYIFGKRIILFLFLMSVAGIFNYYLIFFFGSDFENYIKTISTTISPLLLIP
Nature of the assay: Inhibition of FLAP in human neutrophils assessed as suppression of A23187-stimulated 5-LO product formation using arachidonic acid as substrate measured as residual activity at 10 uM preincubated for 15 mins followed by A23187/arachidonic acid addition after 10 mins RP-HPLC/UV analysis relative to control. The method, boiled down: (§1)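 Neutrophils were isolated from human blood by dextran sedimentation, Nycoprep centrifugation and hypotonic lysis of erythrocytes, then resuspended in PGC buffer (PBS pH 7.4, 1 mg/ml glucose, 1 mM CaCl2). Cells were pre-incubated with compound or vehicle (0.1% DMSO) for 15 min at 37 °C, stimulated with 2.5 µM A23187 for 10 min, and stopped with methanol. Internal standard PGB1. 5-LO products (LTB4, its trans isomers, 5-H(P)ETE) were measured by HPLC.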

Assay [2] addresses T1, Arachidonate 5-lipoxygenase-activating protein (Homo sapiens). Kind of assay: Inhibition of FLAP in human neutrophils assessed as suppression of A23187-stimulated 5-LO product formation using arachidonic acid as substrate measured as residual activity at 1 uM preincubated for 15 mins followed by A23187/arachidonic acid addition after 10 mins RP-HPLC/UV analysis relative to control. The method, boiled down: as §1

Assay [3] concerns the target T2, Arachidonate 5-lipoxygenase-activating protein (Homo sapiens, UniProt P20292).
T2 sequence (P20292 whole entry): T1 sequence (whole entry)
Kind of assay: (§2) Inhibition of FLAP in human neutrophils assessed as suppression of A23187-stimulated 5-LO product formation using arachidonic acid as substrate preincubated for 15 mins followed by A23187/arachidonic acid addition after 10 mins RP-HPLC/UV analysis. The procedure, abridged:
as §1

The target of assay [4] is T1, Arachidonate 5-lipoxygenase-activating protein (Homo sapiens). Described as §2. The method, boiled down: as §1
Assay [5] has as its target T2, Arachidonate 5-lipoxygenase-activating protein. Kind of assay: Inhibition of FLAP in human monocytes assessed as suppression of fMLP/LPS-stimulated cys-LT formation preincubated for 15 mins measured after 10 mins by ELISA. The class given is cell-based.
Assay [6] concerns the target T1, Arachidonate 5-lipoxygenase-activating protein (Homo sapiens). Kind of assay: Potency index, ratio of BRP-7 IC50 to compound IC50 for FLAP in human neutrophils.
Assay [7] addresses T2, Arachidonate 5-lipoxygenase-activating protein. Nature of the assay: Inhibition of FLAP in human monocytes assessed as suppression of A23187-stimulated 5-LO product formation using 10 uM arachidonic acid as substrate preincubated for 15 mins followed by A23187/arachidonic acid addition after 10 mins by RP-HPLC/UV analysis. The class given is cell-based.
Assay [8] shares this target. Kind of assay: Inhibition of FLAP in human monocytes assessed as suppression of A23187-stimulated 5-LO product formation preincubated for 15 mins followed by A23187 after 10 mins RP-HPLC/UV analysis. The class given is cell-based.
Assay [9] deals with T1, Arachidonate 5-lipoxygenase-activating protein (Homo sapiens). Kind of assay: Inhibition of FLAP (unknown origin) expressed in HEK293 cells co-expressing 5-LO assessed as suppression of A23187-stimulated 5-LO product formation at 0.3 uM using arachidonic acid as substrate preincubated for 15 mins followed by A23187/substrate addition by RP-HPLC analysis. The class given is cell-based.

The target of assay [10] is T3, Polyunsaturated fatty acid 5-lipoxygenase (Homo sapiens) (UniProt P09917).
T3 sequence (whole entry): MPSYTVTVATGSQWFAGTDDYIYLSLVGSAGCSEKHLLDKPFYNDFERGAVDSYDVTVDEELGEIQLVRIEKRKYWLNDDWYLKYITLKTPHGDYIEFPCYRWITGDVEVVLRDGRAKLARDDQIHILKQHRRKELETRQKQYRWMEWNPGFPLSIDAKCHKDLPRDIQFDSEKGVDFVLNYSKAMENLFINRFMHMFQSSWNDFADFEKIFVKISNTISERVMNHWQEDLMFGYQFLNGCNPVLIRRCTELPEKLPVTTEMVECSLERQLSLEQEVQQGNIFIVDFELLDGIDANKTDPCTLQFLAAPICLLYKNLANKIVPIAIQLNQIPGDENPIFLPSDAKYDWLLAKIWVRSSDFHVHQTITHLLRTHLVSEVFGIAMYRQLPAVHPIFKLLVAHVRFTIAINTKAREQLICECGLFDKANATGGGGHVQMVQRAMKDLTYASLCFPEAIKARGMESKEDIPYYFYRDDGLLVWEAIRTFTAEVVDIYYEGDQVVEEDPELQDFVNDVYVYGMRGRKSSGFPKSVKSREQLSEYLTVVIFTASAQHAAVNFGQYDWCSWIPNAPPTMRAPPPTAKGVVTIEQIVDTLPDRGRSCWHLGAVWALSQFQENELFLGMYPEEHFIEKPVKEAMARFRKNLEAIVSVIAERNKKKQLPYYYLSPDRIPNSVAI
The conditions noted are these: 3 uM.

For the compound `Cc1ccccc1COc1ccc2c(c1)nc(C(C)c1ccc(CC(C)C)cc1)n2Cc1ccccc1C(F)(F)F` (stereo not given), the Activity was determined as 89.7% in assay [1] and 97.1% in [2].

Turning to `CC(C)Cc1ccc(C(C)c2nc3cc(OCc4cccc(F)c4)ccc3n2Cc2ccccc2C(F)(F)F)cc1` (stereo not given), the values for the Activity in assay [1] and in [2] were 85.9% and 92%, respectively.

Take `COc1ccc(COc2ccc3c(c2)nc(C(C)c2ccc(CC(C)C)cc2)n3Cc2ccccc2C(F)(F)F)cc1` (stereo not given): the Activity in [1] stood at 80.1%; in [2] it was 81.6%.

As for `CCCCOc1ccc2c(c1)nc(C(C)c1ccc(CC(C)C)cc1)n2Cc1ccccc1C(F)(F)F` (stereo not given), in [2], the Activity is 58.1%.

For `Cc1cccc(COc2ccc3c(c2)nc(C(C)c2ccc(CC(C)C)cc2)n3Cc2ccccc2C(F)(F)F)c1` (stereo not given), in assay [2], the Activity amounted to 98.2%.

Consider `CC(C)Cc1ccc(C(C)c2nc3cc(OCc4ccc(C(C)(C)C)cc4)ccc3n2Cc2ccccc2C(F)(F)F)cc1` (stereo not given), for which the Activity in assay [1] is 94%; in [2] it was 94.9%.

As for `CC(C)Cc1ccc(C(C)c2nc3cc(OCc4ccc(OC(F)(F)F)cc4)ccc3n2Cc2ccccc2C(F)(F)F)cc1` (stereo not given), the Activity in assay [2] worked out at 99.9%.

As for `CC(C)Cc1ccc(C(C)c2nc3cc(OCc4ccc(C#N)cc4)ccc3n2Cc2ccccc2C(F)(F)F)cc1` (stereo not given), the Activity in assay [2] was 71.1%.

As for `C=CCOc1ccc2c(c1)nc(C(C)c1ccc(CC(C)C)cc1)n2Cc1ccccc1C(F)(F)F` (stereo not given), the IC50 (as a rule, the point on the concentration scale where inhibition reaches its midpoint) in [3] was found to be 170 nM. Further, the Activity in [1] is 0.6%; in assay [2], 7.5%.

Regarding `CC(C)Cc1ccc(C(C)c2nc3cc(C#N)ccc3n2Cc2ccccc2Cl)cc1` (stereo not given), the inhibition (usually the percentage by which the read-out fell short of the control) in assay [4] was “Dose-dependent effect”. Also, the IC50 in assay [3] worked out at 70 nM; in [5], 12 nM; in assay [7] it was 35 nM; in assay [8], 26 nM. The Ratio IC50 in assay [6] is 4.4. In assay [9], the inhibition result was “Active”. Besides, the Activity in assay [2] is 0%.

As to `CCC#CCOc1ccc2c(c1)nc(C(C)c1ccc(CC(C)C)cc1)n2Cc1ccccc1C(F)(F)F` (stereo not given), the Activity in assay [2] was 55.6%.

`CC(C)=CCOc1ccc2c(c1)nc(C(C)c1ccc(CC(C)C)cc1)n2Cc1ccccc1C(F)(F)F` (stereo not given): in assay [2], the Activity is 60.2%.

With `CC(C)Cc1ccc(C(C)c2nc3cc(OCc4ccccn4)ccc3n2Cc2ccccc2C(F)(F)F)cc1` (stereo not given), the IC50 in [3] was found to be 150 nM. Further, the Activity in assay [2] is 0%.

Take `CC(C)Cc1ccc(C(C)c2nc3cc(OCc4ccccc4Cl)ccc3n2Cc2ccccc2C(F)(F)F)cc1` (stereo not given): the Activity in assay [1] and in [2] was 92.2% each time.

For `CC(C)Cc1ccc(C(C)c2nc3cc(OCc4ccc(Br)cc4)ccc3n2Cc2ccccc2C(F)(F)F)cc1` (stereo not given), the Activity came out at 94.4% in [1] and 108% in assay [2].

Regarding `Cc1ccc(COc2ccc3c(c2)nc(C(C)c2ccc(CC(C)C)cc2)n3Cc2ccccc2C(F)(F)F)cc1` (stereo not given), the figures for the Activity in assay [1] and in assay [2] were 90.5% and 92.6%, respectively.

For the compound `CC(C)Cc1ccc(C(C)c2nc3cc(OCc4ccccc4C#N)ccc3n2Cc2ccccc2C(F)(F)F)cc1` (stereo not given), in assay [2], the Activity was 65.2%.

As for `CC(C)Cc1ccc(C(C)c2nc3cc(OCc4ccc(C(F)(F)F)cc4)ccc3n2Cc2ccccc2C(F)(F)F)cc1` (stereo not given), the Activity in [1] was determined as 94.3%; in assay [2], 91.7%.

Regarding `CC(C)Cc1ccc(C(C)c2nc3cc(OCc4ccccc4C#N)ccc3n2Cc2ccccc2Cl)cc1` (stereo not given), in [3], the IC50 amounted to 120 nM. Moreover, the results for the Activity in assay [1] and in [2] were 15.6% and 39.9%, respectively.

In assay [10], `CC(c1cc2ccccc2s1)N(O)C(N)=O` (stereo not given) yielded an inhibition above 80%.

`CC(C)Cc1ccc(C(C)c2nc3cc(OCc4ccccc4C(F)(F)F)ccc3n2Cc2ccccc2C(F)(F)F)cc1` (stereo not given): the Activity in [2] was determined as 90.9%.

For the compound `CC(C)c1ccc2c(c1)c(SC(C)(C)C)c(CC(C)(C)C(=O)O)n2Cc1ccc(Cl)cc1`, the inhibition entry in assay [9] was “Active”. In [2], the Activity amounted to 2.7%.

Take `COC(=O)COc1ccc2c(c1)nc(C(C)c1ccc(CC(C)C)cc1)n2Cc1ccccc1C(F)(F)F` (stereo not given): the IC50 in [3] stood at 210 nM. In addition, the Activity in assay [2] turned out to be 1.9%.
